ChEMBL document CHEMBL2010650, “Synthetic N-alkylated iminosugars as new potential immunosuppressive agents” (ACS Med Chem Lett, 2011)
The source made the active and inactive calls. No cut-off for these calls is given here.

Key:
Mus musculus [1] = organism: Mus musculus; assay: Toxicity in C57BL/6 mouse transplanted with trunk skin of BALB/c mouse assessed as mortality; format: organism-based; settings: in vivo
Th1 = assay: Immunosuppressive activity in Th1 cells assessed as reduction of IFNgamma production; format: functional, cell-based
Th2 = assay: Immunosuppressive activity in Th2 cells assessed as reduction of IL-4 production; format: functional, cell-based
[2] = Immunosuppressive activity in BALB/c mouse splenocytes assessed as inhibition of concanavalin-A-induced cell proliferation at 30 uM after 48 hrs by MTT assay; format: functional; settings: Splenocyte
Outline: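 Mouse splenocytes stimulated with Con A at 2.5 μg/mL, incubated with compound at 37 °C, 5% CO₂ for 48 h. Proliferation read by MTT assay. Con A-treated cells serve as control, CsA (1 μM) as positive control. Inhibition is expressed relative to control, as means ± SEM.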

Splenocyte [3] = assay: Immunosuppressive activity in BALB/c mouse splenocytes assessed as reduction in concanavalin-A-induced IL4 production at 30 uM after 48 hrs by ELISA; format: functional; set-up: scale not given: the % may be the effect or the level left
Outline: (§1)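 Splenocytes induced with 2.5 μg/mL Con A, co-incubated with compound 48 h at 37 °C, 5% CO₂. Culture supernatant assayed for IFN-γ or IL-4 by mouse ELISA kit. Reduction is relative to Con A-only control, with CsA 1 μM as positive control.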

Splenocyte [4] = assay: Immunosuppressive activity in BALB/c mouse splenocytes assessed as reduction in concanavalin-A-induced IFN-gamma production at 30 uM after 48 hrs by ELISA; format: functional; set-up: scale not given: the % may be the effect or the level left; outline: as §1
Mus musculus [5] = assay: Immunosuppressive activity in C57BL/6 mouse transplanted with trunk skin of BALB/c mouse assessed as increase of allograft mean survival time at 50 umol/kg, sc (reference value: 11.25 +/- 1.83 days); format: functional
[6] = Toxicity in subcutaneously dosed C57BL/6 mouse transplanted with trunk skin of BALB/c mouse; format: organism-based; settings: in vivo, sc
Splenocyte [7] = assay: Immunosuppressive activity in BALB/c mouse splenocytes assessed as reduction in concanavalin-A-induced IL4 production at 1 uM after 48 hrs by ELISA; format: functional; set-up: scale not given: the % may be the effect or the level left; outline: as §1
Splenocyte [8] = assay: Immunosuppressive activity in BALB/c mouse splenocytes assessed as reduction in concanavalin-A-induced IFN-gamma production at 1 uM after 48 hrs by ELISA; format: functional; set-up: scale not given: the % may be the effect or the level left; outline: as §1

Compound | Activity (Mus musculus [1]) | Activity (Th1) | Activity (Th2) | inhibition at 30 µM [2] | Activity (Splenocyte [3]) | Activity (Splenocyte [4]) | MST (Mus musculus [5]) | LD50 [6] | Activity (Splenocyte [7]) | Activity (Splenocyte [8])
CCCCCCCCCCN1C[C@H](O)C(O)[C@@H](O)C1 | Non-toxic | Active | Active | 57.2% | 95.7% | 78.1% | 14.14 days | – | – | –
CCCCCCCCCCN1C[C@@H](O)[C@@H](O)C1 | Non-toxic | Active | Active | 61% | 88.6% | 94.7% | 15.6 days | 392 mg/kg | – | –
CCCCCCCCN1C[C@@H](O)[C@H](O)[C@@H](O)C1 | – | Active | – | 27.1% | 8.7% | 40.3% | – | – | – | –
CCCCCCCCCCN1C[C@@H](O)[C@H](O)[C@@H](O)C1 | Non-toxic | Active | Active | 45.9% | 60.9% | 89.1% | 14.71 days | – | – | –
CCCCCCCCCCN1C[C@H](O)[C@H](O)C1=O | – | – | – | < 40% | – | – | – | – | – | –
CCCCCCCCCCN1C[C@@H](O)C(O)[C@H](O)C1 | Non-toxic | Active | Active | 59% | 85.6% | 75% | 15.2 days | – | – | –
CCCCCCCCCCN1C[C@@H](O)[C@@H](O)[C@H](O)C1=O | – | – | – | < 40% | – | – | – | – | – | –
C/C=C/C[C@@H](C)[C@@H](O)[C@H]1C(=O)N[C@@H](CC)C(=O)N(C)CC(=O)N(C)[C@@H](CC(C)C)C(=O)N[C@@H](C(C)C)C(=O)N(C)[C@@H](CC(C)C)C(=O)N[C@@H](C)C(=O)N[C@H](C)C(=O)N(C)[C@@H](CC(C)C)C(=O)N(C)[C@@H](CC(C)C)C(=O)N(C)[C@@H](C(C)C)C(=O)N1C [CYCLOSPORINE] | – | – | – | – | – | – | – | – | 96.8% | 97.1%
CCCCCCCCCCN1C[C@H](O)[C@@H](O)[C@@H](O)C1=O | – | – | – | < 40% | – | – | – | – | – | –
CCCCCCCCCCN1C[C@H](O)[C@@H](O)[C@H](O)C1=O | – | – | – | < 40% | – | – | – | – | – | –
